Experimental data: ChEMBL document CHEMBL1123757, “Selective thromboxane synthetase inhibitors and antihypertensive agents. New derivatives of 4-hydrazino-5H-pyridazino[4,5-b]indole, 4-hydrazinopyridazino[4,5-a]indole, and related compounds” (J Med Chem, 1987)
Blank lines part the entries; values can stand above or below the compound they belong to.

Tests used:
Cavia porcellus [1] = experiment: Effect on thromboxane synthetase activity on ex vivo platelet aggregation induced by PGE-2 at 100 mg/kg expressed as percent increase; type: functional
Method in brief: (§1)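 Fasted male or female guinea pigs (250–300 g, five per group) dosed orally in normal saline or saline with 0.2% (carboxymethyl)cellulose/1.0% Tween 80; controls given vehicle. Under ether, cardiac blood collected into 3.8% citrate. PRP adjusted to […] and aggregation induced by ADP (second wave) or AA, read by absorbance aggregometry. PGE2 and TXB2 measured by RIA.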

Homo sapiens [2] = species on record: Homo sapiens; experiment: In vitro inhibition of platelet aggregation induced by ADP-II (PRP incubated for 5 minutes at 37 degree C) at 10e-5 M; type: functional
Method in brief: (§2)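 Human venous blood anticoagulated with 3.8% sodium citrate (1:9). PRP from centrifugation at 800 rpm for 10 min at room temperature. Count adjusted with PPP to […]. Compound in saline with 10% ethylene glycol is added to PRP and incubated at 37 °C before the agonist. Agonists: ADP 2×10^-5 M, AA 0.6 mM, PGH2 2.8 μM, adrenaline 0.6 μM. Born absorbance aggregometry; n = 5.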

Homo sapiens [3] = species on record: Homo sapiens; experiment: In vitro inhibition of platelet aggregation induced by AA (PRP incubated for 60 minutes at 37 degree C) at 5e-6 M;No significance; type: functional; method in brief: as §2
Rattus norvegicus [4] = experiment: Antihypertensive activity in spontaneously hypertensive rats (SHR) measured by percentage fall in cardiac rhythm (CR) at 50 mg/kg administered intraperitoneally at 3 h; type: functional, Heart; settings: route intraperitoneal
Method in brief: (§3)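 Conscious SHR (Okamoto strain), 8 weeks old, male and female, 300–350 g, systolic BP ≥190 mmHg, CR 400–650 beats/min. Given ip or po at 2.5 mL/kg in normal saline or saline with 0.2% (carboxymethyl)cellulose and 1.0% Tween 80. Tail AP and CR recorded by mechanical transduction at 1, 3, 5 and 24 h, five animals per dose. Effect expressed as % fall versus control.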

Rattus norvegicus [5] = experiment: Antihypertensive activity in spontaneously hypertensive rats (SHR) measured by percentage fall in arterial pressure (AP) at 50 mg/kg administered intraperitoneally at 3 h; type: functional, Artery; settings: route intraperitoneal
Method in brief: (§4)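 Unanesthetized Okamoto-strain SHR, male and female, 8 weeks old, 300–350 g, systolic pressure ≥190 mmHg, heart rate 400–650 beats/min; five animals per dose. Given ip at 2.5 mL/kg, dissolved or suspended in normal saline or saline with 0.2% (carboxymethyl)cellulose and 1.0% Tween 80. Tail AP and CR recorded by mechanical transduction at set times; reported as percentage fall from control.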

Rattus norvegicus [6] = experiment: Antihypertensive activity in spontaneously hypertensive rats (SHR) measured by percentage fall in arterial pressure (AP) at 50 mg/kg administered intraperitoneally at 5 h; type: functional, Artery; settings: route intraperitoneal; method in brief: as §4
Homo sapiens [7] = species on record: Homo sapiens; experiment: In vitro inhibition of platelet aggregation induced by ADP-II (PRP incubated for 60 minutes at 37 degree C) at 5e-6 M; type: functional; method in brief: as §2
Homo sapiens [8] = species on record: Homo sapiens; experiment: Inhibition of platelet aggregation induced by AA (PRP incubated for 60 minutes at 37 degree C) at 10e-5 M; type: functional; settings: 1 h; method in brief: as §2
Rattus norvegicus [9] = experiment: Antihypertensive activity in spontaneously hypertensive rats (SHR) measured by percentage fall in cardiac rhythm (CR) at 50 mg/kg administered intraperitoneally at 5 h; type: functional, Heart; settings: route intraperitoneal; method in brief: as §3
Rattus norvegicus [10] = experiment: Antihypertensive activity in spontaneously hypertensive rats (SHR) measured by percentage fall in arterial pressure (AP) at 50 mg/kg administered intraperitoneally at 24 h; type: functional, Artery; settings: route intraperitoneal; method in brief: as §4
Homo sapiens [11] = species on record: Homo sapiens; experiment: In vitro inhibition of platelet aggregation induced by PGH-2 (PRP incubated for 60 minutes at 37 degree C) at 10e-5 M; type: functional; settings: 1 h; method in brief: as §2
Homo sapiens [12] = species on record: Homo sapiens; experiment: In vitro inhibition of platelet aggregation induced by ADP-II (PRP incubated for 60 minutes at 37 degree C) at 10e-5 M; type: functional; settings: 1 h; method in brief: as §2
[13] = Effect on thromboxane synthetase activity on in vitro platelet aggregation induced by AA at 10e -5 M expressed as percent increase in PGE-2; type: functional, Homo sapiens
Method in brief: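 Human citrated PRP adjusted to 200 000 […], compound at 10^-5 M final in saline/10% ethylene glycol, incubated at 37 °C. Aggregation induced with arachidonic acid 0.6 mM and read by Born absorbance aggregometry. PGE2 and TXB2 in the aggregated samples measured by radioimmunoassay. n = 5.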

Rattus norvegicus [14] = experiment: Antihypertensive activity in spontaneously hypertensive rats (SHR) measured by percentage fall in cardiac rhythm (CR) at 50 mg/kg administered intraperitoneally at 24 h; type: functional, Heart; settings: route intraperitoneal; method in brief: as §3
Cavia porcellus [15] = experiment: Ex vivo inhibition of platelet aggregation induced by ADP-II at 100 mg/kg; type: functional; method in brief: as §1
Cavia porcellus [16] = experiment: Ex vivo inhibition of platelet aggregation induced by AA at 100 mg/kg; type: functional; method in brief: as §1
Cavia porcellus [17] = experiment: Effect on thromboxane synthetase activity on ex vivo platelet aggregation induced by TXB2 at 100 mg/kg expressed as percent increase; type: functional; method in brief: as §1
[18] = target: T1, Thromboxane-A synthase (Homo sapiens) (UniProt P24557); experiment: Effect on thromboxane synthetase activity on in vitro platelet aggregation induced by AA at 10e -5 M expressed as percent inhibition of TXB2
T1 sequence (whole entry): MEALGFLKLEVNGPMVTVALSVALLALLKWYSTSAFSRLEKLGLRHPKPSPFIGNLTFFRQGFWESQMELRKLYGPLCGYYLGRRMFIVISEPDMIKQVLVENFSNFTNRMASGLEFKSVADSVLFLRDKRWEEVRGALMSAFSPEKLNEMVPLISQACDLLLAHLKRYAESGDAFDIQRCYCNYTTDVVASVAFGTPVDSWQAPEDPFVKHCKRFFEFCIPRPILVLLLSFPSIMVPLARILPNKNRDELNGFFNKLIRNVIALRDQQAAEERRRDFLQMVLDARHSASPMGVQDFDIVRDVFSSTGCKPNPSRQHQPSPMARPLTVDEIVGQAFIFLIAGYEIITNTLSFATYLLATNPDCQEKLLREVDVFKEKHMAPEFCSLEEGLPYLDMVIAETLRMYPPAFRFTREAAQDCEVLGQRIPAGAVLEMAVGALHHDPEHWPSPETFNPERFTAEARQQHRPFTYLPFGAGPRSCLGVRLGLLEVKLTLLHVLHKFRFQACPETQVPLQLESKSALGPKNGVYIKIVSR

Homo sapiens [19] = species on record: Homo sapiens; experiment: In vitro inhibition of platelet aggregation induced by DD (PRP incubated for 5 minutes at 37 degree C) at 10e-5 M; type: functional; method in brief: as §2
Homo sapiens [20] = species on record: Homo sapiens; experiment: In vitro inhibition of platelet aggregation induced by ADP-II (PRP incubated for 5 minutes at 37 degree C) at 10e-6 M; type: functional; method in brief: as §2
Rattus norvegicus [21] = experiment: Antihypertensive activity in spontaneously hypertensive rats (SHR) measured by percentage fall in arterial pressure (AP) at 25 mg/kg administered intraperitoneally at 1 h; type: functional, Artery; settings: route intraperitoneal; method in brief: as §4
Rattus norvegicus [22] = experiment: Antihypertensive activity in spontaneously hypertensive rats (SHR) measured by percentage fall in arterial pressure (AP) at 25 mg/kg administered intraperitoneally at 5 h; type: functional, Artery; settings: route intraperitoneal; method in brief: as §4
Rattus norvegicus [23] = experiment: Antihypertensive activity in spontaneously hypertensive rats (SHR) measured by percentage fall in arterial pressure (AP) at 25 mg/kg administered intraperitoneally at 3 h; type: functional, Artery; settings: route intraperitoneal; method in brief: as §4
Homo sapiens [24] = species on record: Homo sapiens; experiment: In vitro inhibition of platelet aggregation induced by ADP-II (PRP incubated for 5 minutes at 37 degree C) at 10e-5 M; No significance; type: functional; method in brief: as §2
Homo sapiens [25] = species on record: Homo sapiens; experiment: In vitro inhibition of platelet aggregation induced by AA (PRP incubated for 60 minutes at 37 degree C) at 10e-5 M; No significance; type: functional; method in brief: as §2
Rattus norvegicus [26] = experiment: Antihypertensive activity in spontaneously hypertensive rats (SHR) measured by percentage fall in cardiac rhythm (CR) at 25 mg/kg administered intraperitoneally at 3 h; type: functional, Heart; settings: route intraperitoneal; method in brief: as §4
Rattus norvegicus [27] = experiment: Antihypertensive activity in spontaneously hypertensive rats (SHR) measured by percentage fall in cardiac rhythm (CR) at 25 mg/kg administered intraperitoneally at 1 h; type: functional, Heart; settings: route intraperitoneal; method in brief: as §4
Rattus norvegicus [28] = experiment: Antihypertensive activity in spontaneously hypertensive rats (SHR) measured by percentage fall in cardiac rhythm (CR) at 25 mg/kg administered intraperitoneally at 5 h; No significance; type: functional, organism-based; parameters: dose 25 mg/kg; settings: Heart; method in brief: as §3
Homo sapiens [29] = species on record: Homo sapiens; experiment: In vitro inhibition of platelet aggregation induced by […] (PRP incubated for 5 minutes at 37 degree C) at 10e-5 M; No significance; type: functional
Rattus norvegicus [30] = experiment: Percent fall in systolic blood pressure, directly measured on carotid (iv on the jugular vein) of spontaneously after 180 minutes; No significance; type: functional, organism-based; settings: Artery
Method in brief: (§5)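 Anesthetized (sodium pentobarbital, 70 mg/kg) male and female Okamoto SHR, 8 weeks old, 300–350 g. Given iv into the jugular vein in normal saline. Arterial pressure and cardiac rhythm are recorded directly from the carotid by polygraph at set times after dosing. Each is expressed as percent change from the pre-dose control value.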

Rattus norvegicus [31] = experiment: Antihypertensive activity in spontaneously hypertensive rats (SHR) measured by percentage fall in arterial pressure (AP) at 1 mg/kg administered intraperitoneally at 1 h;No significance; type: functional, organism-based; parameters: dose 1 mg/kg; settings: Artery; method in brief: as §4
Rattus norvegicus [32] = experiment: Antihypertensive activity in spontaneously hypertensive rats (SHR) measured by percentage fall in arterial pressure (AP) at 25 mg/kg administered perorally at 24 h;No significance; type: functional, organism-based; parameters: dose 25 mg/kg; settings: Artery
Method in brief: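 Oral dosing at 2.5 mL/kg to unanesthetized male and female Okamoto-strain SHR (8 weeks old, 300–350 g, systolic pressure ≥190 mmHg, heart rate 400–650 beats/min), five per dose. Vehicle was normal saline or saline with 0.2% (carboxymethyl)cellulose and 1.0% Tween 80. AP measured on the tail by mechanical transduction at set times; expressed as percentage fall from control.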

Rattus norvegicus [33] = experiment: Antihypertensive activity in spontaneously hypertensive rats (SHR) measured by percentage fall in arterial pressure (AP) at 1 mg/kg administered intraperitoneally at 5 h;No significance; type: functional, organism-based; parameters: dose 1 mg/kg; settings: Artery; method in brief: as §4
Rattus norvegicus [34] = experiment: Percent fall in systolic blood pressure, directly measured on carotid (iv on the jugular vein) of spontaneously hypertensive rats at 1 mg/kg after 240 minutes; No significance; type: functional, organism-based; parameters: dose 1 mg/kg; settings: Artery; method in brief: as §5
Rattus norvegicus [35] = experiment: Antihypertensive activity in spontaneously hypertensive rats (SHR) measured by percentage fall in cardiac rhythm (CR) at 25 mg/kg administered perorally at 24 h;No significance; type: functional, organism-based; parameters: dose 25 mg/kg; settings: Heart; method in brief: as §3

Inhibition % [18]: 50%
Structure (SMILES): Oc1[nH]ncc2c3cc(OCc4ccccc4)ccc3nc1-2
Increase (Cavia porcellus [1]): 30% | inhibition at 10 µM (Homo sapiens [2]): 60% | inhibition (Homo sapiens [3]): No significant values | Decrease in CR (Rattus norvegicus [4]): 10% | Decrease in AP (Rattus norvegicus [5]): 12% | Decrease in AP (Rattus norvegicus [6]): 13% | Inhibition (Homo sapiens [7]): 80% | inhibition at 10 µM (Homo sapiens [8]): 100% | Decrease in CR (Rattus norvegicus [9]): 15% | Decrease in AP (Rattus norvegicus [10]): 7% | inhibition at 10 µM (Homo sapiens [11]): 100% | inhibition at 10 µM (Homo sapiens [12]): 100% | Increase [13]: 270% | Decrease in CR (Rattus norvegicus [14]): 9% | inhibition in vivo at 100 mg/kg (Cavia porcellus [15]): 100% | inhibition in vivo at 100 mg/kg (Cavia porcellus [16]): 100% | inhibition in vivo at 100 mg/kg (Cavia porcellus [17]): 50% | inhibition at 10 µM (Homo sapiens [19]): 100% | inhibition at 1 µM (Homo sapiens [20]): 40%

Structure (SMILES): COc1ccc2[nH]c3c(O)nncc3c2c1
Decrease in AP (Rattus norvegicus [21]): 10% | Decrease in AP (Rattus norvegicus [22]): 5% | Decrease in AP (Rattus norvegicus [23]): 10% | inhibition (Homo sapiens [24]): No significant values | inhibition (Homo sapiens [25]): No significant values | Decrease in CR (Rattus norvegicus [26]): 5% | Decrease in CR (Rattus norvegicus [27]): 7% | inhibition at 10 µM (Homo sapiens [12]): 100% | inhibition (Rattus norvegicus [28]): No significant values | inhibition (Homo sapiens [29]): No significant values

Structure (SMILES): NNc1[nH]ncc2c3cc(O)ccc3nc1-2
Decrease in blood pressure (Rattus norvegicus [30]): No significant values | Decrease in AP (Rattus norvegicus [31]): No significant values | Decrease in AP (Rattus norvegicus [32]): No significant values | Decrease in AP (Rattus norvegicus [33]): No significant values | Decrease in blood pressure (Rattus norvegicus [34]): No significant values | Decrease in CR (Rattus norvegicus [35]): No significant values
